Laboratory results from ChEMBL document CHEMBL4622914, “Development of a bioavailable boron-containing PI-103 Bioisostere, PI-103BE” (Bioorg Med Chem Lett, 2020).

Tests used:
[1] = system: CWR22R; test: Antiproliferative activity against human 22Rv1 cells assessed as reduction in cell viability incubated for 4 days by coulter counter method; format: functional, cell-based
Method in brief: (§1)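 Cancer cells were seeded at 50,000 per well in DMEM with 5% FBS. They were exposed to six compound doses for 4 days, with DMSO as vehicle control and a reference inhibitor as positive control. Cells were counted by Coulter counter. Survival ratio is treated cell number over vehicle cell number. IC50 was taken from dose–response curves. Triplicate experiments.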

[2] = system: MDA-MB-231; test: Antiproliferative activity against human MDA-MB-231 cells assessed as reduction in cell viability incubated for 4 days by coulter counter method; format: functional, cell-based; method in brief: as §1
[3] = Stability of compound in cell culture medium assessed as compound hydrolysis measured after 8 hrs; format: physicochemical
[4] = Stability of compound in cell culture medium assessed as compound hydrolysis measured after 24 hrs; format: physicochemical
[5] = system: A549; test: Antiproliferative activity against human A549 cells assessed as reduction in cell viability incubated for 4 days by coulter counter method; format: functional, cell-based; method in brief: as §1
[6] = system: HeLa; test: Antiproliferative activity against human HeLa cells assessed as reduction in cell viability incubated for 4 days by coulter counter method; format: functional, cell-based; method in brief: as §1
[7] = Stability of compound in cell culture medium assessed as compound hydrolysis measured after 3 hrs; format: physicochemical
[8] = Stability of compound in cell culture medium assessed as compound hydrolysis measured after 0.5 hrs; format: physicochemical
[9] = Stability of compound in cell culture medium assessed as compound hydrolysis measured after 1 hr; format: physicochemical
[10] = Cmax in ovariectomized nu/nu mouse at 10 mg/kg, ip measured upto 24 hrs by UHPLC-MS analysis; format: ADME, organism-based; set-up: dose 10 mg/kg, route intraperitoneal; conditions: female, in vivo
[11] = Drug concentration in ovariectomized nu/nu mouse plasma at 10 mg/kg, ip measured after 0.5 hrs by UHPLC-MS analysis; format: ADME, organism-based; conditions: female
[12] = Half life in ovariectomized nu/nu mouse at 10 mg/kg, ip measured upto 24 hrs by UHPLC-MS analysis; format: ADME, organism-based; conditions: female, in vivo
Method in brief: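 Female ovariectomized Nu/Nu mice, 4–6 weeks old, received a single 10 mg/kg i.p. dose as an ethanol solution. Blood was drawn from the orbital sinus at 0.5, 1, 3, 8 and 24 h, one sampling per group, into EDTA. Plasma was spun at 4 °C and stored at −80 °C. Parent and metabolites were quantified by C18 UHPLC–TSQ Vantage MS/MS.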

[13] = system: PC-3; test: Antiproliferative activity against human PC3 cells assessed as reduction in cell viability incubated for 4 days by coulter counter method; format: functional, cell-based; conditions: PC-3, 96 h
Method in brief: (§2)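 Cells seeded at 50,000 per well in DMEM with 5% FBS, exposed to six concentrations of compound for 4 days; DMSO as vehicle control. Cell numbers counted on a Coulter counter; survival ratio = treated/vehicle cell count. IC50 taken from dose-response curves. Triplicate experiments, mean ± SD.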

[14] = AUC in ovariectomized nu/nu mouse at 10 mg/kg, ip measured upto 24 hrs by UHPLC-MS analysis; format: ADME, organism-based; set-up: dose 10 mg/kg, time < 24 hr, route intraperitoneal; conditions: female, in vivo
[15] = Drug concentration in ovariectomized nu/nu mouse plasma at 10 mg/kg, ip measured after 3 hrs by UHPLC-MS analysis; format: ADME, organism-based; conditions: female
[16] = system: SK-OV-3; test: Antiproliferative activity against human SKOV3 cells assessed as reduction in cell viability incubated for 4 days by coulter counter method; format: functional, cell-based; conditions: SK-OV-3, 96 h; method in brief: as §2
[17] = Drug concentration in ovariectomized nu/nu mouse plasma at 10 mg/kg, ip measured after 8 hrs by UHPLC-MS analysis; format: ADME, organism-based; conditions: female
[18] = Drug concentration in ovariectomized nu/nu mouse plasma at 10 mg/kg, ip measured after 1 hr by UHPLC-MS analysis; format: ADME, organism-based; conditions: female
[19] = Tmax in ovariectomized nu/nu mouse at 10 mg/kg, ip measured upto 24 hrs by UHPLC-MS analysis; format: ADME, organism-based; conditions: female, in vivo

What does the source list for `OB(O)c1cccc(-c2nc(N3CCOCC3)c3oc4ncccc4c3n2)c1`?
Activity [1]: Dose-dependent effect; Activity [2]: Dose-dependent effect; Drug degradation [3]: 3.55 µM; Drug degradation [4]: 3.53 µM; Activity [5]: Dose-dependent effect; Activity [6]: Dose-dependent effect; Drug degradation [7]: 3.52 µM; Drug degradation [8]: 2.39 µM; Drug degradation [9]: 3.08 µM

For `Oc1cccc(-c2nc(N3CCOCC3)c3oc4ncccc4c3n2)c1` [PI-103], which Cmax [10] is on record?
Its Cmax is 1.4 ng/mL.

What about the IC50 ([1]; 22Rv1, 96 h) of the same compound?
The IC50 was 0.1 µM.

What about the concentration at 0.5 h [11] of the same compound?
The concentration at 0.5 h was 0.1 ng/mL.

And the half-life [12]?
The half-life was 2 h.

What about the IC50 ([2]; MDA-MB-231, 96 h) of the same compound?
The IC50 was 0.14 µM.

And the IC50 [13]?
Its IC50 is 0.17 µM.

And the Drug degradation [3]?
The Drug degradation was 0.12 µM.

And the Drug degradation [4]?
Its Drug degradation is 0.14 µM.

What about the IC50 ([5]; A549, 96 h) of the same compound?
Its IC50 is 0.18 µM.

And the AUC at 24 h [14]?
The AUC at 24 h was 9.7 ng·h/mL.

And the IC50 ([6]; 96 h)?
The IC50 was 0.16 µM.

What about the Drug degradation [7] of the same compound?
Its Drug degradation is 0.12 µM.

What about the concentration at 3 h [15] of the same compound?
The concentration at 3 h was 1 ng/mL.

What about the IC50 [16] of the same compound?
The IC50 was 0.11 µM.

What about the concentration at 8 h [17] of the same compound?
Its concentration at 8 h is 0.3 ng/mL.

And the Drug degradation [8]?
Its Drug degradation is 0.05 µM.

What about the concentration at 1 h [18] of the same compound?
The concentration at 1 h was 1.4 ng/mL.

And the Drug degradation [9]?
The Drug degradation was 0.08 µM.

What about the Tmax [19] of the same compound?
The Tmax was 1 h.
